Measurements as given in ChEMBL document CHEMBL4680221, “Discovery of pyrazole derivatives as cellular active inhibitors of histone lysine specific demethylase 5B (KDM5B/JARID1B)” (Eur J Med Chem, 2020).

What was measured:
[1] = biological target: Lysine-specific demethylase 5A (Homo sapiens, UniProt P29375); assay: Inhibition of KDM5A (unknown origin) at 1 uM relative to control
[2] = biological target: T1, Lysine-specific demethylase 4A (Homo sapiens) (UniProt O75164); assay: Inhibition of KDM4A (unknown origin) at 1 uM relative to control
T1 sequence (whole entry): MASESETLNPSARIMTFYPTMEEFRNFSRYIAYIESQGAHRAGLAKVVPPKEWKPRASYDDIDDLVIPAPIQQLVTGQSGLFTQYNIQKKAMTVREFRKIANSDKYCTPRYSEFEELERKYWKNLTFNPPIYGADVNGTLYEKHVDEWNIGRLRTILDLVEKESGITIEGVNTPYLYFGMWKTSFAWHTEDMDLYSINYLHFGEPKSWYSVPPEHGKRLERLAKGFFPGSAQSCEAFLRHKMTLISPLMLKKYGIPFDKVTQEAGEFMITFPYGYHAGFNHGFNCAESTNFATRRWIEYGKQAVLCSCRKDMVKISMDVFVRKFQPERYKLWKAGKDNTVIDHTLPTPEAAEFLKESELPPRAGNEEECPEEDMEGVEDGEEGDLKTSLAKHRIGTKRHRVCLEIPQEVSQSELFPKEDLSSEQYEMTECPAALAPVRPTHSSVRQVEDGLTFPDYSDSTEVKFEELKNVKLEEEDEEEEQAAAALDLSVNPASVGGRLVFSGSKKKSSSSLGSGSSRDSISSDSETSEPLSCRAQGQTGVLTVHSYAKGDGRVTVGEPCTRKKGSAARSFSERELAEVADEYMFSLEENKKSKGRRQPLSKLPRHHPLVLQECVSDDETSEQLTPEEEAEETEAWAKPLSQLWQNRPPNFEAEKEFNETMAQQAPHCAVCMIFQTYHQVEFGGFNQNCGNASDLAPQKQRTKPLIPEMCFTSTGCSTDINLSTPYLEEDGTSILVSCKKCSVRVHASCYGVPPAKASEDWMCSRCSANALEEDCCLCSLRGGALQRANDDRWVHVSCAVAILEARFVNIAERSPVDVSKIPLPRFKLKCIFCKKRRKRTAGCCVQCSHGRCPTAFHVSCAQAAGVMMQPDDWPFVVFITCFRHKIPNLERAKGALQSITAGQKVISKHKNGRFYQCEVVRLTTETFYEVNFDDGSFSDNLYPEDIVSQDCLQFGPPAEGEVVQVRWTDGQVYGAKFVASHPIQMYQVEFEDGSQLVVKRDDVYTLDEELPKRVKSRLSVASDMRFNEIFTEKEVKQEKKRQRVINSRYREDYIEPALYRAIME

[3] = biological target: T2, Lysine-specific demethylase 4A (Homo sapiens, UniProt O75164); assay: Inhibition of KDM4A (unknown origin)
T2 sequence (O75164 whole entry): T1 sequence (whole entry)

[4] = biological target: Lysine-specific demethylase 5C (Homo sapiens, UniProt P41229); assay: Inhibition of KDM5C (unknown origin)
Chain of Lysine-specific demethylase 5C (P41229 whole entry): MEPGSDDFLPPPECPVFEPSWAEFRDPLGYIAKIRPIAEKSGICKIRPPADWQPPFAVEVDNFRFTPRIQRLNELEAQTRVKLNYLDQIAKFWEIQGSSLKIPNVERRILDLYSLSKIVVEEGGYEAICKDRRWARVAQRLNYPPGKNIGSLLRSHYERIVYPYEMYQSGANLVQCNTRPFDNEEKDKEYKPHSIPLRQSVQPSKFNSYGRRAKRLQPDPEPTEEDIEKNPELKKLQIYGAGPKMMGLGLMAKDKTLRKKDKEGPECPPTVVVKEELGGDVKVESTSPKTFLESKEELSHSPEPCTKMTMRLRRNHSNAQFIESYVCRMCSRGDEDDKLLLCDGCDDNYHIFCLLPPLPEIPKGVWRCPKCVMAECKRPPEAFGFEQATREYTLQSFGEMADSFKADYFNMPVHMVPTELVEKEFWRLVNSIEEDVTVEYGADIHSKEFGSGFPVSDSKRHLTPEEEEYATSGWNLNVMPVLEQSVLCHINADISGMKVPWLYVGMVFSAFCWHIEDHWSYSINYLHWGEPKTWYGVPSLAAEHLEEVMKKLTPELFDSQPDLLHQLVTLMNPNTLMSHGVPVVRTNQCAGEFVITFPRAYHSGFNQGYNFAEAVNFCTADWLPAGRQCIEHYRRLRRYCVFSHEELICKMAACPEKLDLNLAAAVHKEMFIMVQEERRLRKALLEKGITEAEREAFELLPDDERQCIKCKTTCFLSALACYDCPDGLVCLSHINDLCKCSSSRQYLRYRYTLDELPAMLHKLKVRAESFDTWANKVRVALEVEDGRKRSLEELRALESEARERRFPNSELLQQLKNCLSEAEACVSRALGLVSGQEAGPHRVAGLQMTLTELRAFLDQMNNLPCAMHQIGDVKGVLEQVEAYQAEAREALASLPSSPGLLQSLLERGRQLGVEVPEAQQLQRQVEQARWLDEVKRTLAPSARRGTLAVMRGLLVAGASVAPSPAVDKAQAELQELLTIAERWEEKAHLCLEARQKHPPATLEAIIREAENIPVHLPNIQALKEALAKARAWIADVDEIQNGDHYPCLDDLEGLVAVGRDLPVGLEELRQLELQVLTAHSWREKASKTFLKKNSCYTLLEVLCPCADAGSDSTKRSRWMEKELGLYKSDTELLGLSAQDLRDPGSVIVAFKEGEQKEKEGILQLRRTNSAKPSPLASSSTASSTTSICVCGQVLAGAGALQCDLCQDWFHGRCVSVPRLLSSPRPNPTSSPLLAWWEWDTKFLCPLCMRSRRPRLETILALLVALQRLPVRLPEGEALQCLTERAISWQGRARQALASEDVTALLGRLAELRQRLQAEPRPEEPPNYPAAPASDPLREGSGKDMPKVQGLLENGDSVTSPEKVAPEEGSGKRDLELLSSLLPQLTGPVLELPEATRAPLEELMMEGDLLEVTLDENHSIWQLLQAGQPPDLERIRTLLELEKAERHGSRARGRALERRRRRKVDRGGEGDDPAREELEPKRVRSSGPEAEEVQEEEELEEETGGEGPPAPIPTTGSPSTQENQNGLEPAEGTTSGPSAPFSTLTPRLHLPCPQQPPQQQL

[5] = Cytotoxicity against human GES1 cells assessed as reduction in cell proliferation at 100 uM by MTS assay relative to control; type: cell-based; settings: read-out: Activity
How it was run: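 Normal human gastric epithelial GES-1 cells, seeded at 3×10^3 cells per well and exposed to 100 μM. Antiproliferation rate was read by MTS assay.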

[6] = biological target: T3, Lysine-specific demethylase 6B (Homo sapiens, UniProt O15054); assay: Inhibition of KDM6B (unknown origin)
T3 sequence (O15054 whole entry): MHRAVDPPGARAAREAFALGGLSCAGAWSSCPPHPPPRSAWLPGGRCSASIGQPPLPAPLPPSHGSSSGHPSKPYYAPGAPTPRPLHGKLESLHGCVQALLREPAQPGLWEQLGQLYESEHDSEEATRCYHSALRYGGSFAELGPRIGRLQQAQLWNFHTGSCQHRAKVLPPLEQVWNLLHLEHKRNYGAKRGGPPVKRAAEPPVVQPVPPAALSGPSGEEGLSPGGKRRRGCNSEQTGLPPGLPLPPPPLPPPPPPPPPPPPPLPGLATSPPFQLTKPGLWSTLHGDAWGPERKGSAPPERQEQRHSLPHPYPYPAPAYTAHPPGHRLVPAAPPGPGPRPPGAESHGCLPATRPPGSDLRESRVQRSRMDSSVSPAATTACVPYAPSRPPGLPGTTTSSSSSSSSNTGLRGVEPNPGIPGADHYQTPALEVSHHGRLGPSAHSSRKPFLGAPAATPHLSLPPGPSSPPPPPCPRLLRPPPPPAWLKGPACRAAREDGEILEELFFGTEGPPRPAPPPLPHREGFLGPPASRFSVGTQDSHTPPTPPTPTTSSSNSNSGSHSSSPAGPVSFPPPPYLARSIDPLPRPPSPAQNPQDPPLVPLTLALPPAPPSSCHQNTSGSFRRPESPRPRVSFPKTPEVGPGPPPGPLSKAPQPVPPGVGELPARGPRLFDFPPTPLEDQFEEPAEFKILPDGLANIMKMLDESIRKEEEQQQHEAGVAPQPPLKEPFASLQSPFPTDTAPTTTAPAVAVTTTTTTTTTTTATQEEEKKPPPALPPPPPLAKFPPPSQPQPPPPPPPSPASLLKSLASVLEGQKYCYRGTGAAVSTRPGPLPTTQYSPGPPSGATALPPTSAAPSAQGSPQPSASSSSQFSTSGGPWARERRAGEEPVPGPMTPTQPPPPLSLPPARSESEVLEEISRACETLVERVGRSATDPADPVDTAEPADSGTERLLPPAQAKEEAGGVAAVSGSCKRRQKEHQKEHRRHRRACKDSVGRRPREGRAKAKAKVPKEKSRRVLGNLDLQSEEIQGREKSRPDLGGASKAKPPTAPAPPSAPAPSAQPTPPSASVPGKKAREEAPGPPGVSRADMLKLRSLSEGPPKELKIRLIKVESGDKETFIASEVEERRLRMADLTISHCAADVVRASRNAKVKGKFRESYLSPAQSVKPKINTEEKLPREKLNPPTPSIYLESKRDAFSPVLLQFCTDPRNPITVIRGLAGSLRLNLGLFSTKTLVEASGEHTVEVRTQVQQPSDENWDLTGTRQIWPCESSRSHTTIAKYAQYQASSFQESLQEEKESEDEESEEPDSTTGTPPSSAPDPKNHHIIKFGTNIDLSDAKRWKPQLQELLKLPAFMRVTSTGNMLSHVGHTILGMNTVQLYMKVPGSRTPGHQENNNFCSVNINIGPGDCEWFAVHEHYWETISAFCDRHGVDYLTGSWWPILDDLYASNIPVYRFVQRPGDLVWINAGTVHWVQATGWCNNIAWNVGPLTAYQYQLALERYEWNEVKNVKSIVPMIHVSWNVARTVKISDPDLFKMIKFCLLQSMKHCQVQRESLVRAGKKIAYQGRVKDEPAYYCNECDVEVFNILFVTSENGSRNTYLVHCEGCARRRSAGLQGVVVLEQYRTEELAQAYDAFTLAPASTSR

[7] = biological target: T3, Lysine-specific demethylase 6B; assay: Inhibition of KDM6B (unknown origin) at 0.25 uM relative to control

Chain of Lysine-specific demethylase 5A (P29375 whole entry): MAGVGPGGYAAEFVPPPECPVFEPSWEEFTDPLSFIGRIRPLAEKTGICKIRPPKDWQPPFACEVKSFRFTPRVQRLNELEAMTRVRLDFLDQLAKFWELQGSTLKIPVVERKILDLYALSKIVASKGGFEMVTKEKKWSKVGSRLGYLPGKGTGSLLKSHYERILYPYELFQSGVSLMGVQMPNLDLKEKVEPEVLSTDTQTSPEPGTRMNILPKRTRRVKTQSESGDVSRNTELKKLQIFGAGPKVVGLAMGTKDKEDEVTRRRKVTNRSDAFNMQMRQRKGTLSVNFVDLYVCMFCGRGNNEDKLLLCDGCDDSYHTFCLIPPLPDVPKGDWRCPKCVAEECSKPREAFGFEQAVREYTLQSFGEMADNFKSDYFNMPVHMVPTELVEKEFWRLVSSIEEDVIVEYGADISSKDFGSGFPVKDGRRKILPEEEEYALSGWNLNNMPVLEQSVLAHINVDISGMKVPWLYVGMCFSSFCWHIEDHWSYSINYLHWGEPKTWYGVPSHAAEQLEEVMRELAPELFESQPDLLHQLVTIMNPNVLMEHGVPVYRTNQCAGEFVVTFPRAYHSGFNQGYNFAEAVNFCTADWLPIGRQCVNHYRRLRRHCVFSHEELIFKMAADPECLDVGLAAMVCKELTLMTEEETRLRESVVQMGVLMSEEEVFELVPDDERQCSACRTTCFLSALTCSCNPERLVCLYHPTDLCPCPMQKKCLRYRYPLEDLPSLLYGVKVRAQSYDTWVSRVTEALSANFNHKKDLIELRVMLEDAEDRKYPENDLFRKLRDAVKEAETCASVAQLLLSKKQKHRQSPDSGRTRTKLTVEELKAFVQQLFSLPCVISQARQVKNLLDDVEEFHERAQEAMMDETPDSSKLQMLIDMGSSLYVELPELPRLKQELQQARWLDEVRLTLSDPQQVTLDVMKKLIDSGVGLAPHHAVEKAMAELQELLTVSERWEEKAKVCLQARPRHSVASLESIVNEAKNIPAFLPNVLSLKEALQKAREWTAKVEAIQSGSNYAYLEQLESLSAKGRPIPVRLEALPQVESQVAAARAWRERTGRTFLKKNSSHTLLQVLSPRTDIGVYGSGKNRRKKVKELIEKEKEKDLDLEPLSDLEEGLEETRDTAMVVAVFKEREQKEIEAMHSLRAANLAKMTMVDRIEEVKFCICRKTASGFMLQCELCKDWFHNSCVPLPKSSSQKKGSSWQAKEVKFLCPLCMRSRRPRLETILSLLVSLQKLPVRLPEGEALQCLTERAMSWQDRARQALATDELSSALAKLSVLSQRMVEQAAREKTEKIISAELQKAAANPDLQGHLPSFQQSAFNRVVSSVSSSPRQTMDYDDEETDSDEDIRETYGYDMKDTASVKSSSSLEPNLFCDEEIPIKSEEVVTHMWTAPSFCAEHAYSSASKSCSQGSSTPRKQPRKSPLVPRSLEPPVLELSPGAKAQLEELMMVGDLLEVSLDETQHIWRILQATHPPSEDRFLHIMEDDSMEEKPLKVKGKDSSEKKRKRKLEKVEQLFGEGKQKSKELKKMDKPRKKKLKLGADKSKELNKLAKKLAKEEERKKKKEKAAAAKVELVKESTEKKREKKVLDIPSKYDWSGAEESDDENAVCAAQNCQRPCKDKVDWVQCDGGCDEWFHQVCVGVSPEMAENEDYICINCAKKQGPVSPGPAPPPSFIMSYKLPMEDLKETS

COc1ccc(-n2cc(C(=O)NCC(C)(C)N3CCOCC3)c(-c3ccccc3)n2)cc1
inhibition [1]: 79.3%
inhibition [2]: 56.2%
IC50 [3]: 954 nM
IC50 [4]: 24.8 nM
inhibition at 100 µM [5]: < 10%
IC50 [6]: > 1000 nM
inhibition [7]: 12.4%
